Measurements taken from ChEMBL document CHEMBL1949558, “Hypoxylonols C-F, benzo[j]fluoranthenes from Hypoxylon truncatum” (J Nat Prod, 2012).

Experiments:
HUVEC = assay: Antiangiogenic activity in HUVEC assessed as inhibition of cell proliferation after 72 hrs by MTT assay; format: functional, cell-based; settings: Homo sapiens
In short: (§1)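 Cells were purchased and seeded at 3000/well on collagen-coated plates for 3 h at 37 °C, 5% CO2: HUVECs in EGM-2, HUAECs in EGM-2MV. The medium was then swapped to 1% FBS-EBM-2 for 21 h. VEGF (1 nM) and samples were added for 72 h. Proliferation was read with WST-8 at 450 nm, and inhibition was expressed as IC50.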

[1] = Antiangiogenic activity in HUAEC assessed as inhibition of cell proliferation after 72 hrs by MTT assay; format: functional; settings: Homo sapiens; in short: as §1

| Compound | IC50 (HUVEC) [µM] | IC50 [1] [µM] |
| --- | --- | --- |
| CCO[C@H]1C[C@H](O)C2=C3c4cccc(O)c4C(=O)C[C@@H]3c3ccc(O)c1c32 [HYPOXYLONOL A] | 15 | 16 |
| CO[C@H]1C[C@H](O)C2=C3c4cccc(O)c4C(=O)C[C@@H]3c3ccc(O)c1c32 [HYPOXYLONOL B] | 24 | 24 |
| O=C1C[C@H]2C(=C3c4c2ccc(O)c4[C@@H](O)C[C@@H]3O)c2cccc(O)c21 [HYPOXYLONOL C] | 21 | 16 |
| CCO[C@@H]1C[C@H](O)C2=C3c4cccc(O)c4C(=O)C[C@@H]3c3ccc(O)c1c32 [HYPOXYLONOL D] | 6.9 | 6.1 |
| CO[C@@H]1C[C@H](O)C2=C3c4cccc(O)c4C(=O)C[C@@H]3c3ccc(O)c1c32 [HYPOXYLONOL E] | 7.4 | 4.1 |
| O=C1C[C@H]2C(=C3c4c2ccc(O)c4[C@H](O)C[C@@H]3O)c2cccc(O)c21 [HYPOXYLONOL F] | 17 | 14 |
